ChEMBL document CHEMBL4402547, “Synthesis and Pharmacological Characterization of Conformationally Restricted Retigabine Analogues as Novel Neuronal Kv7 Channel Activators” (J Med Chem, 2020)
Activity calls are given as the source filed them. The calls are words filed in the database; no cut-off is given here.

What was measured:
[1] = molecular target: T1, Potassium voltage-gated channel subfamily KQT member 5 (Homo sapiens, UniProt Q9NR82); assay: Activation of human Kv7.5 expressed in CHO cells assessed as increase in channel current amplitude by whole cell patch clamp electrophysiology assay; assay type: cell-based
T1 sequence (Q9NR82 whole entry): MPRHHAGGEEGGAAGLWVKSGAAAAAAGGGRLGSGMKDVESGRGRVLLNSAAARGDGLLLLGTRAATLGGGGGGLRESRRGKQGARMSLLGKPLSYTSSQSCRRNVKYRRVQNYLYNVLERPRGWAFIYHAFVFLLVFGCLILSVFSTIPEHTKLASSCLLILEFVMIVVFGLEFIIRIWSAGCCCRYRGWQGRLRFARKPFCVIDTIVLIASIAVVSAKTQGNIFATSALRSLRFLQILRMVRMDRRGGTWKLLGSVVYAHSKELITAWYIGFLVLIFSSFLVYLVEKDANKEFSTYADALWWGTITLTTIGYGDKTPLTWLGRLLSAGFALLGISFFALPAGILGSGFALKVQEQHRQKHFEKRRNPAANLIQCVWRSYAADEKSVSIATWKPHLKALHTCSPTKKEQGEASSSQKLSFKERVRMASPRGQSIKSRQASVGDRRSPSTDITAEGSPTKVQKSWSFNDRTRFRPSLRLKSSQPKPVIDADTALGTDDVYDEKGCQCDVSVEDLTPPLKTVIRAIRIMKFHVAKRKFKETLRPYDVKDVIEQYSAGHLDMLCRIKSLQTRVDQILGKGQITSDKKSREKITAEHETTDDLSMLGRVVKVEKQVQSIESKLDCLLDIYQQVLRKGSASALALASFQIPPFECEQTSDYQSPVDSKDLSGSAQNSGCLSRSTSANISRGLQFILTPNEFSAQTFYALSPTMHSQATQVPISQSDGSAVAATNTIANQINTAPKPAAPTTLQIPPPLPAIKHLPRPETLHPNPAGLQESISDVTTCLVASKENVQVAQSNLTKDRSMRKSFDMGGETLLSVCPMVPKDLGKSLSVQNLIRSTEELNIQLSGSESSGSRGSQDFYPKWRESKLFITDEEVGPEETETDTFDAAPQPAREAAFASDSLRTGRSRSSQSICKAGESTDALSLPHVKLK

[2] = molecular target: Voltage-gated potassium channel, KQT; KCNQ2(Kv7.2)/KCNQ3(Kv7.3) (Homo sapiens) (UniProt O43526+O43525); assay: Activation of human Kv7.2/Kv7.3 expressed in CHO cells assessed as increase in channel current amplitude by whole cell patch clamp electrophysiology assay; assay type: cell-based
Summary of the method: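 Human Kv7.2 plus Kv7.3 cDNAs co-transfected into CHO cells; whole-cell patch clamp at 20–22°C, extracellular solution pH 7.4. Drug applied at 0.01–10 μM to test concentration-dependent current increase.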

[3] = molecular target: CYP450 (phase 1 metabolism) (Homo sapiens, UniProt P04798+P05177+P05181+P08684+P10632+P10635+P11509+P11712+P13584+P20813+P20815+P20853+P24462+P24903+P33260+P33261+P51589+P78329+P98187+Q02928+Q08477+Q16678+Q16696+Q5TCH4+Q6VVX0+Q7Z449+Q8TAV3+Q96SQ9+Q9HB55); assay: Drug metabolism in human liver S9 fractions assessed as CYP450-mediated phase 1 metabolism at 1 mM preincubated for 5 mins followed by NADPH addition and measured after 60 mins by RP-UHPLC-DAD analysis relative to control; assay type: ADME, subcellular; conditions: read-out: Drug metabolism
Summary of the method: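 Drug (1 mM stock, 2 μL) incubated with pooled human liver S9 fraction in 100 mM phosphate buffer pH 7.4. After 5 min preincubation, NADPH added and mixture kept 60 min at 37°C. Stopped with ice-cold methanol, centrifuged, supernatant analysed by RP-UHPLC-DAD. % turnover = 100 − (60 min/0 min concentration × 100). Controls: no-NADPH, and testosterone, 7-hydroxycoumarin, p-aminobenzoic acid.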

[4] = Lipophilicity, log P of the compound; assay type: physicochemical; conditions: octanol/water
[5] = molecular target: T2, Potassium voltage-gated channel subfamily KQT member 4 (Homo sapiens, UniProt P56696); assay: Activation of human Kv7.4 expressed in CHO cells assessed as delta V at 10 uM by whole cell patch clamp electrophysiology assay; assay type: cell-based
T2 sequence (P56696 whole entry): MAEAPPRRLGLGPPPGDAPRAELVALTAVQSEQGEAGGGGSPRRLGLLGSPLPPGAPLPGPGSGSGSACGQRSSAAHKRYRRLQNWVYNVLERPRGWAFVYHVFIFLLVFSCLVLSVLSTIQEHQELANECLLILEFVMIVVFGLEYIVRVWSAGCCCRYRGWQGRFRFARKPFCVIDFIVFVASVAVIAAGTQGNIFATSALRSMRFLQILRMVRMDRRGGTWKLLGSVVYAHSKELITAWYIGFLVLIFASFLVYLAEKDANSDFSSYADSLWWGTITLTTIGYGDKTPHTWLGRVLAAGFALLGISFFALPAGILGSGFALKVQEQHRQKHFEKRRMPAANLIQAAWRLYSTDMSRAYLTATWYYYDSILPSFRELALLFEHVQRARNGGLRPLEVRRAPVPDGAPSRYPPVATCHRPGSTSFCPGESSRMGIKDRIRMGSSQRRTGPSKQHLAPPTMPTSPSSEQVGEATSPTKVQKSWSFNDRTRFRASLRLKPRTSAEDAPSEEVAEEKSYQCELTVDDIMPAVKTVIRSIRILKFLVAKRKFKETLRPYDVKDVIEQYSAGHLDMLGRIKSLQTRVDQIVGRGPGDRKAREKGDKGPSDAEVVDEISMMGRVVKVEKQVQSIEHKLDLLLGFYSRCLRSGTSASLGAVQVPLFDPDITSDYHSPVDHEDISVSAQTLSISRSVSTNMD

[6] = test system: Potassium voltage-gated channel subfamily KQT member 2 (Homo sapiens), O43526 [W236L]; assay: Activation of human Kv7.2 W236L mutant expressed in CHO cells assessed as channel current amplitude at 10 uM measured at holding potential of -40 mV by whole cell patch clamp electrophysiology assay; assay type: cell-based
Potassium voltage-gated channel subfamily KQT member 2 (Homo sapiens), O43526 [W236L], sequence (O43526 whole entry W236L, the tested form may be a part): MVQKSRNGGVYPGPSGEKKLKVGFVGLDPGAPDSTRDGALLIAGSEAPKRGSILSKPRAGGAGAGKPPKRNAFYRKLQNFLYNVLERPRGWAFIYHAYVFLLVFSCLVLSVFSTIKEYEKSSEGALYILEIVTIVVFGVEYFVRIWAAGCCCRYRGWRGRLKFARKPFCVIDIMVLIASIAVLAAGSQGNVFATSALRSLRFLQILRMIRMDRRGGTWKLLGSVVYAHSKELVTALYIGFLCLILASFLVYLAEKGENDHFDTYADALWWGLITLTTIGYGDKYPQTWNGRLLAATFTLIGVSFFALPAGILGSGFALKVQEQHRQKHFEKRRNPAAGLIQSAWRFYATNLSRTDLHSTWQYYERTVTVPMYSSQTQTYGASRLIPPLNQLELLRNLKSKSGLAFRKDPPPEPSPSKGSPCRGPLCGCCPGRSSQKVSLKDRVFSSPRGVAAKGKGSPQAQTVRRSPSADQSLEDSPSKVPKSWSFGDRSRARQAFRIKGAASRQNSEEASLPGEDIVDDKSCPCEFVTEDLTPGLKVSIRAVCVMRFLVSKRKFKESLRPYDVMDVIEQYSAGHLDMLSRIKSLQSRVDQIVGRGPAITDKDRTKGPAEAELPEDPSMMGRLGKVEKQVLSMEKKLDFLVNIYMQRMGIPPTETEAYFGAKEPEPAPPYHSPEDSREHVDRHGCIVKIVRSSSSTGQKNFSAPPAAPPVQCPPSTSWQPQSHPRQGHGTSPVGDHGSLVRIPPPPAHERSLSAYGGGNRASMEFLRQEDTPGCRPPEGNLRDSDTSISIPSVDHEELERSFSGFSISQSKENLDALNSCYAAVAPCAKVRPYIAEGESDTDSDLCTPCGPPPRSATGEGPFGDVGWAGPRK
Summary of the method: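 CHO cells transiently co-transfected (Lipofectamine 2000, 4 μg total cDNA, EGFP marker) with human channel cDNA in pcDNA3.1, recorded 24 h later. Whole-cell patch clamp at 20–22°C, 3–5 MΩ pipettes, perfused extracellular solution pH 7.4. Held at −80 mV; 3-s ramps −80 to +20 mV ± 10 μM drug. Current at −40 mV with vs without drug expressed as ratio; ≥3 cells from ≥2 transfections, mean ± SEM.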

[7] = molecular target: Potassium voltage-gated channel subfamily KQT member 2 (Homo sapiens, UniProt O43526); assay: Activation of human Kv7.2 expressed in CHO cells assessed as current amplitude at 10 uM measured after 200 secs upon drug wash-out at holding potential of -40 mV by whole cell patch clamp electrophysiology assay; assay type: cell-based
Potassium voltage-gated channel subfamily KQT member 2, sequence (O43526 whole entry): as the sequence (O43526 whole entry W236L, the tested form may be a part) above, with L236W counted along it

[8] = molecular target: T1, Potassium voltage-gated channel subfamily KQT member 5; assay: Activation of human Kv7.5 expressed in CHO cells assessed as delta V at 10 uM by whole cell patch clamp electrophysiology assay; assay type: cell-based
[9] = test system: NAT (phase 2 metabolism); assay: Drug metabolism in human liver S9 fractions assessed as assessed as NAT-mediated phase 2 metabolism at 1 mM preincubated for 5 mins followed by NADPH addition and measured after 60 mins by RP-UHPLC-DAD analysis relative to control; assay type: ADME, subcellular; conditions: read-out: Drug metabolism
Summary of the method: (§1)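 Compound (2 μL of 1 mM stock) in 100 mM phosphate buffer pH 7.4 with pooled human liver S9, preincubated 5 min, then NADPH added, 37°C for 60 min. For UGT: 5 mM UDPGA, alamethicin, 1 mM MgCl added; for NAT: 2 mM DTT, sulfamethazine, 4.5 mM acetyl DL-carnitine, 0.1 U/mL carnitine acetyltransferase. Stopped with ice-cold methanol; RP-UHPLC-DAD; % turnover = 100 − (60 min/0 min concentration × 100).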

[10] = molecular target: UGT (phase 2 metabolism) (Homo sapiens, UniProt O60656+O75310+O75795+P06133+P0DTE4+P0DTE5+P16662+P19224+P22309+P22310+P35503+P35504+P36537+P54855+Q6UWM9+Q9BY64+Q9HAW7+Q9HAW8+Q9HAW9); assay: Drug metabolism in human liver S9 fractions assessed as assessed as UGT-mediated phase 2 metabolism at 1 mM preincubated for 5 mins followed by NADPH addition and measured after 60 mins by RP-UHPLC-DAD analysis relative to control; assay type: ADME, subcellular; conditions: read-out: Drug metabolism; summary of the method: as §1

| SMILES | EC50 [1] [µM] | Activity [2] | metabolised at 1 h, 1000 µM [3] [%] | logP [4] | Activity [5] [mV] | Activity [6] | Activity [7] | Activity [8] [mV] | metabolised at 1 h, 1000 µM [9] [%] | metabolised at 1 h, 1000 µM [10] [%] |
| --- | --- | --- | --- | --- | --- | --- | --- | --- | --- | --- |
| CCCCCCC(=O)Nc1ccc2c(ccn2Cc2ccc(C(F)(F)F)cc2)c1 | 1.07 | Dose-dependent effect | 48.7 | 6.83 | -32.85 | inactive | inactive | -25.6 | – | – |
| CCOC(=O)Nc1ccc(NCc2ccc(F)cc2)cc1N [EZOGABINE] | 0.8 | – | 3.11 | – | -15.19 | inactive | – | -21.95 | 3.41 | 11.4 |
| CC(C)(C)CC(=O)Nc1ccc2c(ccn2Cc2ccc(C(F)(F)F)cc2)c1 | 0.35 | Dose-dependent effect | 17.3 | 5.58 | -24.43 | inactive | inactive | -19.7 | 12.7 | 7.42 |
